We go through two compounds from ChEMBL document CHEMBL4765445, “Structure-activity relationship study of novel quinazoline-based 1,6-naphthyridinones as MET inhibitors with potent antitumor efficacy” (Eur J Med Chem, 2020).

By Tmax is commonly meant the time from dosing to the highest level. In general, clearance refers to the rate of elimination divided by the concentration. Higher therefore signals efficient removal. The AUC(0-inf) is the area under the concentration-time curve extrapolated to infinity. A higher AUC(0-inf) goes with more exposure. In general, IC50 refers to the concentration that gives 50% inhibition. A word on the ED50: it is the dose that gives a 50% effect, or the effect in half of the subjects. For orientation: half-life means how long it takes for the measured level to halve. Lower therefore signals fast loss. What is called Cmax is the peak of the concentration-time curve. What is called AUC(0-t) is the area under the concentration-time curve up to a stated or last time point. Broadly, the CL/F is clearance divided by bioavailability, as obtained after extravascular dosing. What is called bioavailability is the share of a dose that reaches the circulation, judged against a reference dose that is usually intravenous. Read a low bioavailability as poor availability.

Data set [1] in a line: Tmax in rat at 10 mg/kg, po. It is filed as ADME, organism-based. To be noted: in vivo. In a few lines:
(§1)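 Rat pharmacokinetics used 10 mg/kg p.o. and 5 mg/kg i.v. with vehicle 70% PEG400-30% water. Plasma concentration–time curves gave Cmax, Tmax, T1/2, AUC0-∞, CL, Vz and oral bioavailability F. Values are the average of three animals.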

Data set [2] can be described thus: Clearance in rat at 5 mg/kg, iv. It is filed as ADME, organism-based. To be noted: in vivo. In a few lines: as §1
Data set [3] in a line: AUC (0 to infinity) in rat at 10 mg/kg, po. The conditions noted are these: in vivo. It is filed as ADME, organism-based. Also on record: time infinity, route oral, dose 10 mg/kg.
Data set [4] concerns U-87 MG. Description: Antitumor activity against human U-87 MG cells xenografted in nude mouse assessed as tumor growth inhibition at 75 mg/kg, po administered once daily for 3 weeks relative to control. It is filed as functional, U-87MG ATCC. To be noted: 504 h, read-out: TGI. For orientation: Xenograft models place foreign cells or tissue in a host animal.
Data set [5] concerns the target Platelet-derived growth factor receptor beta (Homo sapiens, UniProt P09619). Description: Inhibition of PDGFRbeta (unknown origin).
For data set [6], the target named is Vascular endothelial growth factor receptor 2 (Homo sapiens, UniProt P35968). The data set can be described thus: Inhibition of recombinant VEGFR2 kinase domain (unknown origin). Put shortly:
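In vitro kinase assay using purified recombinant VEGFR-2 kinase domain; IC50 determined.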

Data set [7] can be described thus: AUC (0 to infinity) in rat at 5 mg/kg, iv. It is filed as ADME, organism-based. More on the design: time infinity, route intravenous, dose 5 mg/kg. The conditions noted are these: in vivo.
The subject of data set [8] is U-87 MG. Description: Antitumor activity against human U-87 MG cells xenografted in po dosed nude mouse assessed as tumor growth inhibition administered once daily for 3 weeks. It is filed as functional, U-87MG ATCC.
Data set [9] addresses T1, Hepatocyte growth factor receptor (Homo sapiens, UniProt P08581). Description: Inhibition of recombinant MET kinase domain (unknown origin).
Data set [10] in a line: Half life in rat at 10 mg/kg, po. It is filed as ADME, organism-based. To be noted: in vivo. In a few lines:
as §1

The nature of data set [11]: Cmax in nude mouse xenografted with human U-87 MG cells at 75 mg/kg, po administered once daily for 3 weeks. The conditions noted are these: in vivo. It is filed as ADME, organism-based. Also on record: route oral, time 3 weeks, dose 75 mg/kg. Put shortly:
(§2)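 PK/PD sampling was done within the U-87 MG nude-mouse xenograft study. Compound was given p.o. once daily for 21 days in 70% PEG-400/H₂O. Cmax and AUC0-t were measured in plasma.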

Data set [12] is described as follows: AUC (0 to t) in nude mouse xenografted with human U-87 MG cells at 75 mg/kg, po administered once daily for 3 weeks. It is filed as ADME, organism-based. More on the design: time 3 weeks, dose 75 mg/kg. The conditions noted are these: in vivo.
Data set [13] is described as follows: Apparent volume of distribution in rat at 10 mg/kg, po. To be noted: in vivo. It is filed as ADME, organism-based. Put shortly:
as §1

Data set [14] can be described thus: AUC (0 to t) in nude mouse xenografted with human U-87 MG cells at 25 mg/kg, po administered once daily for 3 weeks. It is filed as ADME, organism-based. More on the design: time 3 weeks, dose 25 mg/kg. To be noted: in vivo.
The nature of data set [15]: Tmax in rat at 5 mg/kg, iv. It is filed as ADME, organism-based. To be noted: in vivo. Put shortly: as §1
Data set [16] in a line: Cmax in nude mouse xenografted with human U-87 MG cells at 25 mg/kg, po administered once daily for 3 weeks. The conditions noted are these: in vivo. It is filed as ADME, organism-based. Also on record: route oral, dose 25 mg/kg, time 3 weeks. Put shortly: as §2
Data set [17] relates to U-87 MG. Description: Antitumor activity against human U-87 MG cells xenografted in nude mouse assessed as tumor growth inhibition at 25 mg/kg, po administered once daily for 3 weeks. It is filed as functional, U-87MG ATCC. The conditions noted are these: 504 h, read-out: TGI.
Data set [18] can be described thus: Half life in human liver microsomes. It is filed as ADME, Microsome.
Data set [19] concerns the target T2, Receptor-type tyrosine-protein kinase FLT3 (Homo sapiens, UniProt P36888).
T2 sequence (P36888 whole entry): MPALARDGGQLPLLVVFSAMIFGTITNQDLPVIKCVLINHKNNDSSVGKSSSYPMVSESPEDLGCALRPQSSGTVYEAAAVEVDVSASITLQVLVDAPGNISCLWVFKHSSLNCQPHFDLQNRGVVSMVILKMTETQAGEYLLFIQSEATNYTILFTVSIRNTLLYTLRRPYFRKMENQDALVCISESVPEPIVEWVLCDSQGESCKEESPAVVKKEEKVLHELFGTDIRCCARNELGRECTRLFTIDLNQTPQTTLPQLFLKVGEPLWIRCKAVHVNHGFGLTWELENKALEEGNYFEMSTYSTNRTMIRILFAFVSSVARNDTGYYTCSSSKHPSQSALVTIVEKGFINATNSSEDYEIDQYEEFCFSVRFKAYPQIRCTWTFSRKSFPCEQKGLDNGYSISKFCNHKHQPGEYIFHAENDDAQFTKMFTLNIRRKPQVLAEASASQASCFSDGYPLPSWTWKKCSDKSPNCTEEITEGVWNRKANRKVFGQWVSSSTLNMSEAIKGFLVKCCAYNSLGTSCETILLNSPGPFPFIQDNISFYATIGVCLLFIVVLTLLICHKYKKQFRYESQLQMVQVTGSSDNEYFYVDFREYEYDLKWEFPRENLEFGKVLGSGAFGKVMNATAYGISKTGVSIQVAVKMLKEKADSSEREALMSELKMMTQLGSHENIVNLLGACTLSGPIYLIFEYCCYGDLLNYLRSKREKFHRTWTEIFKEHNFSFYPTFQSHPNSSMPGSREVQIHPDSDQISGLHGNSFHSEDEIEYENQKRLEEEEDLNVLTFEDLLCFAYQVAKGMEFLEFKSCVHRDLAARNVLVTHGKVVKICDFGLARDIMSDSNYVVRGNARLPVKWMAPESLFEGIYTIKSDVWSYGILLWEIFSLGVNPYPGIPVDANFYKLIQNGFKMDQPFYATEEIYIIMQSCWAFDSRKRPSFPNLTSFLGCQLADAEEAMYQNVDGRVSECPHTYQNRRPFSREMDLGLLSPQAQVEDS
Description: Inhibition of FLT3 (unknown origin).

Data set [20] is described as follows: Cmax in rat at 10 mg/kg, po. It is filed as ADME, organism-based. More on the design: route oral, dose 10 mg/kg. The conditions noted are these: in vivo. Put shortly:
as §1

A short description of data set [21]: Apparent volume of distribution in rat at 5 mg/kg, iv. It is filed as ADME, organism-based. The conditions noted are these: in vivo, read-out: Vz. Put shortly:
as §1

The target in data set [22] is Mast/stem cell growth factor receptor Kit (Homo sapiens, UniProt P10721). Description: Inhibition of c-KIT (unknown origin).
Sequence of Mast/stem cell growth factor receptor Kit (P10721 whole entry): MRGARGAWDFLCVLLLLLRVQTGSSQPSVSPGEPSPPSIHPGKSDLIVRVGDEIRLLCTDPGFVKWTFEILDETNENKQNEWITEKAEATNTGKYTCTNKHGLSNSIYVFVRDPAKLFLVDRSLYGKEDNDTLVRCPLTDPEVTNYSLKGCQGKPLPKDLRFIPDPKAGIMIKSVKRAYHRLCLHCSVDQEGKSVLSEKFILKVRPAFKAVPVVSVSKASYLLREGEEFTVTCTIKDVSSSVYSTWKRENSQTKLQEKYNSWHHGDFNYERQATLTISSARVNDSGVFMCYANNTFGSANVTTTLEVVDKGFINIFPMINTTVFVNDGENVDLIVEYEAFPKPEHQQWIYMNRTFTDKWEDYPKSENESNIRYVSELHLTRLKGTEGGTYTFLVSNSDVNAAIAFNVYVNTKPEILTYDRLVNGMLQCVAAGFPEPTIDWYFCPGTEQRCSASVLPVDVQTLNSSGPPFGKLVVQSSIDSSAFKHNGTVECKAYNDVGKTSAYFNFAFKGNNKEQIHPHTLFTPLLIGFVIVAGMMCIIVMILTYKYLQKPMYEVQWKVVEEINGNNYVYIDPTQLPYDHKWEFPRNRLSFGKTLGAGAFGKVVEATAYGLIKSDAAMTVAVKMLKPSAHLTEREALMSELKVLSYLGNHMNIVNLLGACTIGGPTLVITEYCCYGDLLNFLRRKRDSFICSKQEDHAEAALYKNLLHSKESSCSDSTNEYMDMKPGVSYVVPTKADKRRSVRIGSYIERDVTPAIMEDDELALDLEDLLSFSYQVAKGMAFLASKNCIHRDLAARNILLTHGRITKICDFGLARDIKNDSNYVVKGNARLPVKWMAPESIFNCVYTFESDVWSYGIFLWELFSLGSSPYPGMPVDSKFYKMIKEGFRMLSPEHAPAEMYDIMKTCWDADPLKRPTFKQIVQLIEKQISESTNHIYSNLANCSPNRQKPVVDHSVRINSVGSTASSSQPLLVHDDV
Data set [23] can be described thus: Cmax in rat at 5 mg/kg, iv. Also on record: route intravenous, dose 5 mg/kg. The conditions noted are these: in vivo. It is filed as ADME, organism-based. Put shortly:
as §1

Data set [24] is described as follows: Half life in rat at 5 mg/kg, iv. It is filed as ADME, organism-based. To be noted: in vivo. Put shortly:
as §1

A short description of data set [25]: Clearance in rat at 10 mg/kg, po. It is filed as ADME, organism-based. The conditions noted are these: in vivo. Put shortly:
as §1

In data set [26] the target is T1, Hepatocyte growth factor receptor. Description: Inhibition of MET in human MKN-45 cells assessed as reduction in HGF-mediated autophosphorylation. It is filed as cell-based.
Data set [27] is described as follows: Oral bioavailability in rat at 10 mg/kg. It is filed as ADME, organism-based. The conditions noted are these: in vivo. Put shortly:
as §1

The target in data set [28] is Macrophage-stimulating protein receptor (Homo sapiens, UniProt Q04912). Description: Inhibition of Ron (unknown origin).
Data set [29] is filed under the species Homo sapiens. The data set can be described thus: Selectivity ratio of IC50 for recombinant VEGFR2 (unknown origin) to IC50 for recombinant MET (unknown origin). Put shortly:
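In vitro enzyme assays used purified recombinant MET and VEGFR-2 kinase domains, each tested separately. IC50 values are in nM. The ratio divides the VEGFR-2 enzyme IC50 by the MET enzyme IC50.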

Data set [30] deals with T3, Tyrosine-protein kinase receptor UFO (Homo sapiens, UniProt P30530).
T3 sequence (P30530 whole entry): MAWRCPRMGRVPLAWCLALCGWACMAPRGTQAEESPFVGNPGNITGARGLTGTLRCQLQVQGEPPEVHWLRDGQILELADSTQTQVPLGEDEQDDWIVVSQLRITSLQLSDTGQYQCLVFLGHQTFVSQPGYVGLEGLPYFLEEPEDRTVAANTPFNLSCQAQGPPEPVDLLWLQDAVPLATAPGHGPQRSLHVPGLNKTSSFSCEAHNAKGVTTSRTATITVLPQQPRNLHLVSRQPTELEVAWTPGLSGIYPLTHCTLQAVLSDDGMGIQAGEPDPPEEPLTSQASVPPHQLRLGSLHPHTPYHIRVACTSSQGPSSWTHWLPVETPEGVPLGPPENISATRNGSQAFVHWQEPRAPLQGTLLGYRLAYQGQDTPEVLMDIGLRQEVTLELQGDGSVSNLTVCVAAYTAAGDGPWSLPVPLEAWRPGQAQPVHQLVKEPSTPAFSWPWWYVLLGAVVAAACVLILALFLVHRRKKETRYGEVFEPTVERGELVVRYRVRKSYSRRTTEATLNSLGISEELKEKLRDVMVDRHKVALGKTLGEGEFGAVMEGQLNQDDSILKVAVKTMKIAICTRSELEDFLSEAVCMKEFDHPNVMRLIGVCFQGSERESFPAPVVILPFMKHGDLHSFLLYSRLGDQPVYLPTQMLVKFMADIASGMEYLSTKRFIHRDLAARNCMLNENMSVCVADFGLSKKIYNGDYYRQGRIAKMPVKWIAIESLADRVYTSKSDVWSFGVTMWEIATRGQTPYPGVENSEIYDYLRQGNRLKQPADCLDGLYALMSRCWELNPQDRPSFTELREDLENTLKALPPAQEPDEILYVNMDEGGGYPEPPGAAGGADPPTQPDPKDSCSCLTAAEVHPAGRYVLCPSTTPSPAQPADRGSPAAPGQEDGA
Description: Inhibition of Axl (unknown origin).

Data set [31] concerns the target Proto-oncogene tyrosine-protein kinase receptor Ret (Homo sapiens, UniProt P07949). Description: Inhibition of RET (unknown origin).

T1 sequence (P08581 whole entry, the tested form may be a part): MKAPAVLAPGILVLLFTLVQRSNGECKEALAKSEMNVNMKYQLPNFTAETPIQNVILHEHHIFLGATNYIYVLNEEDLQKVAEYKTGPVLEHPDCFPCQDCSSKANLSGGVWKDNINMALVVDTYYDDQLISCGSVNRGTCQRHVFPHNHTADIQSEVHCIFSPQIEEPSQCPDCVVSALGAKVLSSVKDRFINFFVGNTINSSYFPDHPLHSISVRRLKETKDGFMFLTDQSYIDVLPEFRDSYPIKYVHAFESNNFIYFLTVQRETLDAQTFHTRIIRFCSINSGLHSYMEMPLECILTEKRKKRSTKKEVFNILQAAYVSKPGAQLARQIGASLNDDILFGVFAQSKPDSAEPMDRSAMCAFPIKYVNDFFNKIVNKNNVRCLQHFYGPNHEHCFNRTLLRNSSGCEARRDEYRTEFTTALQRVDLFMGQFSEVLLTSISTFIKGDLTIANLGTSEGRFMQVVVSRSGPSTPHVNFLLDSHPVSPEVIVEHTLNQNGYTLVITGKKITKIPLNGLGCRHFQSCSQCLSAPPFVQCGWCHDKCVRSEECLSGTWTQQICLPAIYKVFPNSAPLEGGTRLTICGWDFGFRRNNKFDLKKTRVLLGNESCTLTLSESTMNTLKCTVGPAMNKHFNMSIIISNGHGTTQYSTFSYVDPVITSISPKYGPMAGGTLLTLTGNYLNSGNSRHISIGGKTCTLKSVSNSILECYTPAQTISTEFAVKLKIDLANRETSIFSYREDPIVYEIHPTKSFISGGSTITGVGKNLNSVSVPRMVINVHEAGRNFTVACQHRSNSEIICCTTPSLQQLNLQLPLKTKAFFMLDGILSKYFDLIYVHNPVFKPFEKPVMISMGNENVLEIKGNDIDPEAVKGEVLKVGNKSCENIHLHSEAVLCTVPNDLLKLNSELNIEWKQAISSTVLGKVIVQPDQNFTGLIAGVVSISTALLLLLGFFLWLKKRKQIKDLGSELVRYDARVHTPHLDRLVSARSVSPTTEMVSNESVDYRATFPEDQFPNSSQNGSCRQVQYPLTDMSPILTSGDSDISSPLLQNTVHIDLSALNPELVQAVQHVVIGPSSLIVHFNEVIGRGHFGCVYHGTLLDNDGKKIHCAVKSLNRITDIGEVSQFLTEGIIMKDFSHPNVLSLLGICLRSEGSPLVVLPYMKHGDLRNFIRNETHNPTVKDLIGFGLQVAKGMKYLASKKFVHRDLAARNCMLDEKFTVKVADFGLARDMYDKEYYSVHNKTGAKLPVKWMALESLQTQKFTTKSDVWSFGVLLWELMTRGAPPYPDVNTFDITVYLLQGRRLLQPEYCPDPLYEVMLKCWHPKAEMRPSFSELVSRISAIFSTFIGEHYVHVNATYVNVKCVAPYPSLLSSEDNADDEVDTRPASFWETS
Sequence of Vascular endothelial growth factor receptor 2 (P35968 whole entry, the tested form may be a part): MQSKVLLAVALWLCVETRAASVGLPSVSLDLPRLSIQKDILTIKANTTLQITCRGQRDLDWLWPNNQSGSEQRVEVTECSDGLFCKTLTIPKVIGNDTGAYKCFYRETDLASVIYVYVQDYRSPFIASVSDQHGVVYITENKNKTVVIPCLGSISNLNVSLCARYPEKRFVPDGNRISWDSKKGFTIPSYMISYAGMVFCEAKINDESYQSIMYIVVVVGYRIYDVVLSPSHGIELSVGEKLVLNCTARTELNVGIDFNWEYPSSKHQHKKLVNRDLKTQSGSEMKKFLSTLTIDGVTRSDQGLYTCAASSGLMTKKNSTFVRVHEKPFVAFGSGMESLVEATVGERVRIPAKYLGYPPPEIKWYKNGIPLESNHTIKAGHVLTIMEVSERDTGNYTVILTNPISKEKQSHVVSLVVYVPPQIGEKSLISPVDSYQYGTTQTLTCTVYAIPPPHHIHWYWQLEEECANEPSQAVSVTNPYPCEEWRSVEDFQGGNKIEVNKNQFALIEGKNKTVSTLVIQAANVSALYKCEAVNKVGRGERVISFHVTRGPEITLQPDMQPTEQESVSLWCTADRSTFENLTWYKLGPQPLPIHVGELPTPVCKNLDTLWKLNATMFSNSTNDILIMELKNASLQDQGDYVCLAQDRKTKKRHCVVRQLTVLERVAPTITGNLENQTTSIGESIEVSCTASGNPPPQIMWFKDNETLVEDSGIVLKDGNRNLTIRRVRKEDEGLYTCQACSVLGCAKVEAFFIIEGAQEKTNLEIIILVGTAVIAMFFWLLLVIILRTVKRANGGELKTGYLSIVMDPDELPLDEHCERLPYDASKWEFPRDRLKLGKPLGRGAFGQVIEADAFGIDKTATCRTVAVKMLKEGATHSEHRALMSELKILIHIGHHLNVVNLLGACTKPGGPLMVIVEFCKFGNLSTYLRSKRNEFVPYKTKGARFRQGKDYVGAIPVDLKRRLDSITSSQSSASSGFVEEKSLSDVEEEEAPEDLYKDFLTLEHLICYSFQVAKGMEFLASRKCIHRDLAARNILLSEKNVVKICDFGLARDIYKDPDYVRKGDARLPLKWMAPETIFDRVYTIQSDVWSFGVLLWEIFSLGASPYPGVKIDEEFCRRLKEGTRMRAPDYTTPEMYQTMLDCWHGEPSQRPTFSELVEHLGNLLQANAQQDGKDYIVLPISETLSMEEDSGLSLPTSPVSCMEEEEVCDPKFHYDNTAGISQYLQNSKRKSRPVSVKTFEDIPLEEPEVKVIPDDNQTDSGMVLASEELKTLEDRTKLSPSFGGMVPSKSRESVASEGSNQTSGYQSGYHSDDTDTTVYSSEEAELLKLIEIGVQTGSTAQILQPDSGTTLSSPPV
Sequence of Platelet-derived growth factor receptor beta (P09619 whole entry, the tested form may be a part): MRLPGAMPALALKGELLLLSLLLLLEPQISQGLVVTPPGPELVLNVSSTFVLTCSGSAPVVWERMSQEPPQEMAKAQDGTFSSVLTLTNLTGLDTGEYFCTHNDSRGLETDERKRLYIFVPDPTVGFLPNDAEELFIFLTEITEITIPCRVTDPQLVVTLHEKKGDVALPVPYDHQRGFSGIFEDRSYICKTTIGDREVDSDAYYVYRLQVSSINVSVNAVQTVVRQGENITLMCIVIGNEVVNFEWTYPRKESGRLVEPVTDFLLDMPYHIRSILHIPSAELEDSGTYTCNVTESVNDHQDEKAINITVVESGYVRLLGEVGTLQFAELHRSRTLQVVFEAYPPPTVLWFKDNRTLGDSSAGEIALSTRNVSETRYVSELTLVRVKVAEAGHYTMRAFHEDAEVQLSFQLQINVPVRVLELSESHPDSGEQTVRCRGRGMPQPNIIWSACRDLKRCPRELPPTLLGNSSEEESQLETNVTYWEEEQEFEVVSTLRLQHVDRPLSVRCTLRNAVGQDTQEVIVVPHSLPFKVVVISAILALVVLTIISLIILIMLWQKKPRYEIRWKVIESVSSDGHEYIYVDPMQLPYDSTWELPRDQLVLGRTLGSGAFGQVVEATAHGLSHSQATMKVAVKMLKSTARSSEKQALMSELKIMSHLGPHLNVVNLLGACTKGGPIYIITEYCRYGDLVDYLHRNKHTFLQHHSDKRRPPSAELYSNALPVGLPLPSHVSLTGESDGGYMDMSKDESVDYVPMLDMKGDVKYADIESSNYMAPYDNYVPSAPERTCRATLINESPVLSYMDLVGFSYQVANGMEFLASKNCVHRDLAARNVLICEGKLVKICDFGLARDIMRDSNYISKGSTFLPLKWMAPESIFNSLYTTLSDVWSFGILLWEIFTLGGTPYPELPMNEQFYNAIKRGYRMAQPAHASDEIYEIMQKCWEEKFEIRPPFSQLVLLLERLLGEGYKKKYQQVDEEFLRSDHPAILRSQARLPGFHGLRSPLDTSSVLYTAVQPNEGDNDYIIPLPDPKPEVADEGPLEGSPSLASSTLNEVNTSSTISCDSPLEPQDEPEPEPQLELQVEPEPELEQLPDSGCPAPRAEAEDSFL

On to `COc1cc2ncnc(Oc3ccc(Nc4nccc5[nH]cc(-c6ccc(F)cc6)c(=O)c45)cc3)c2cc1OC`, for which the time of peak concentration (Tmax) is 3.5 h in data set [1] and 1.8 min in data set [15]. In data set [2], this compound had a clearance of 0.167 mL/min/kg. The area under the curve AUC(0-inf) in data set [3] turned out to be 427 µg·h/mL; in data set [7] it was 510 µg·h/mL. Besides, the inhibition in vivo at 75 mg/kg in [4] was 81%. Moreover, the IC50 was more than 2000 nM in data set [5]; 111 nM in data set [6]; 9 nM in data set [9]; 16.9 nM in data set [19]; 28.3 nM in data set [22]; 86.5 nM in data set [26]. Further, the ED50 in data set [8] (504 h) is 25 mg/kg. The TGI entry in data set [8] (U-87MG ATCC) was “Dose-dependent effect”. In addition, the half-life in data set [10] was 12.5 h; in data set [18], 10.4 h; in data set [24], 14 h. Also, the maximum concentration (Cmax) in [11] was found to be 16000 ng/mL; in data set [16], 12100 ng/mL; in [20], 25100 ng/mL; in data set [23], 44000 ng/mL. For the same compound, the area under the curve AUC(0-t) at 504 h in [12] worked out at 279 µg·h/mL; in data set [14], 156 µg·h/mL. Moreover, the Vz in [13] stood at 0.4 L/kg. Moreover, the inhibition in vivo at 25 mg/kg in data set [17] was 51%. Besides, the Vd in data set [21] was 0.2 L/kg. Moreover, the CL/F in data set [25] is 0.333 mL/min/kg. The compound further yielded a bioavailability in data set [27] of 42%.

On to `COc1cc2ncnc(Oc3ccc(Nc4nccc5[nH]cc(-c6ccc(F)cc6)c(=O)c45)cc3F)c2cc1OC`, for which the IC50 in [28] is 90.1 nM; in [5] it was 1360 nM; in data set [6] it was 267 nM; in data set [30], 11 nM; in [19] it was 10.2 nM; in data set [22] it was 45.1 nM. Besides, the IC50 was determined as 65.3 nM in data set [31] and 59.4 nM in data set [26]. In addition, in data set [29], the Ratio IC50 came to 27.6. The half-life in data set [18] is 4.83 h.
